Platelet DG rel: inhibitors of platelet dense granule secretion, primary screen, cell-based, MLPCN, human platelets | human platelet-rich plasma, SFLLRN dense granule ATP release, luminescence | inhibition, %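 (compounds screened at 7.5 µM in platelet-rich plasma)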 | hit rate 0.22% among 300,000;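 active = mean replicate score, as percent of positive control, at or above 50; inconclusive = mean below 50 but at least one replicate at or above 50; inactive = mean and every replicate below 50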
RanGTP-Imp inh: inhibitors of RanGTP-importin-beta interaction, primary screen, biochemical, FRET, CFP-Ran, YFP-importin-beta, homogeneous; Ran GTPase (GTP-bound) - importin-beta complex; inhibition, % (test concentration not listed); cell-free CFP-Ran/YFP-importin-beta FRET ratio; AID 2216, 2009; hit rate 1.1% among 300,000;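 active = more than half of the replicate wells show a fall in the fluorescence ratio signal beyond about 16%, limit read from the data, passing the limit was not always enough; inconclusive = exactly half of the replicate wells pass the set limit; inactive = fewer than half of replicates pass the limit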;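 note: 0% = DMSO wells and 100% = Ran loaded with GDP instead of GTP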
Runt-SMMHC FRET: inhibitors of RUNX1 Runt–CBFb-SMMHC binding, primary screen, biochemical, FRET, Cerulean-Runt, Venus-CBFb-SMMHC, uHTS | hit rate 0.74% among 220,000 | Cerulean-Runt/Venus-CBFb-SMMHC FRET ratio 530/480, 1 h | inhibition, % at 20 µM | Runt-related transcription factor 1 (Homo sapiens) + Core-binding factor subunit beta …;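 active = mean inhibition across duplicate retests at 20 µM reaching about 50%, limit read from the data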;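 note: 0% = DMSO wells and 100% = wells with excess untagged CBFb-SMMHC; inhibitors lower the FRET ratio by blocking Runt binding to CBFb-SMMHC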
Target sequence (Q01196 whole entry, looked up): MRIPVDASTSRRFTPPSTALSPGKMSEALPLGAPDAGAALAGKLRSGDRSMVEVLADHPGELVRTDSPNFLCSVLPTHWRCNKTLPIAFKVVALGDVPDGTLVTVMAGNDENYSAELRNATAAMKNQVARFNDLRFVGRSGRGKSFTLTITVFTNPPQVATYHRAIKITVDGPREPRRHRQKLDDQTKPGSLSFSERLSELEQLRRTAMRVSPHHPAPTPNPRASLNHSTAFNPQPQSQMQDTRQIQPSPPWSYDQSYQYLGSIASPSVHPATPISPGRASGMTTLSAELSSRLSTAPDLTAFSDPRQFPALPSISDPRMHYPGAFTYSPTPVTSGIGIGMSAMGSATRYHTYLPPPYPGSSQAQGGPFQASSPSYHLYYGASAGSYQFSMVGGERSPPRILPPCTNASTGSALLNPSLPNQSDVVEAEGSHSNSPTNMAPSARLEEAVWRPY
Target sequence (Q13951 whole entry, looked up): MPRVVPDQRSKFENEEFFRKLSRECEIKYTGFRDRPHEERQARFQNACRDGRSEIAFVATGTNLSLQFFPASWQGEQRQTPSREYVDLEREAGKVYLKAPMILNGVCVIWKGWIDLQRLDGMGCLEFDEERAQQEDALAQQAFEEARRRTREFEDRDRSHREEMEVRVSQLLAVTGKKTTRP
Runt-CBFb FRET: inhibitors of RUNX1 Runt–CBFb binding, primary screen, biochemical, FRET, Cerulean-Runt, Venus-CBFb, uHTS. Cerulean-Runt/Venus-CBFb FRET ratio 530/480, 1 h. inhibition, % at 20 µM. hit rate 0.46% among 220,000;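 active = inhibition over about 50% at 20 µM in the single-dose screen, limit read from the data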;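 note: 0% = DMSO wells and 100% = excess unlabeled CBFb competitor control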
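Schedule: protein complex preformed 1 h, compound exposure 1 h, room temperature, dark; test system: Cerulean-labeled Runt domain protein; amount: 100 nM per protein; buffer or medium: Tris 50 mM pH 7.5, KCl, K2SO4, 0.01% BSA; read-out: loss of energy transfer signal; detection: FRET fluorescence; controls: 5 µM unlabeled CBFb as full-inhibition high control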
Rce1 inhib: yeast Rce1p protease inhibitors, primary screen, biochemical, fluorescence, cell-free homogeneous. yeast membranes, quenched prenylated peptide cleavage fluorescence. calls only. hit rate 0.27% among 290,000. AID 2563, 2010;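 active = fall in fluorescence gain of 50% or more versus controls, with final raw signal at or below 3038400; inconclusive = same 50% fall but final raw signal above 3038400; inactive = fall in fluorescence gain under 50%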;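 note: plate controls were neutral control wells for no effect and wells lacking membranes for full effect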
YIC FRET counter: YIC intramolecular FRET probe signal interference, dose response, counter-screen for RanGTP-importin-beta inhibitor project, biochemical, fluorescence FRET | shares compounds with RanGTP-Imp inh | Purified YIC probe, intramolecular FRET ratio YFP/CFP | IC50, µM | hit rate 40% among 1,000;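 active = fitted half-maximal inhibitory concentration no more than tenfold above the top dose tested; inconclusive = flat fit with 30 to 70% activity, or poor fit; inactive = half-maximal concentration beyond tenfold above the top dose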
* hit, by the source's call; i = inactive; ? = inconclusive; nt = no result given. This is a sample that favours compounds with a hit; in the whole collection about 1.8% have one here.

SMILES | Platelet DG rel | RanGTP-Imp inh | Runt-SMMHC FRET | Runt-CBFb FRET | Rce1 inhib | YIC FRET counter
Nc1nc(-c2ccccc2)[nH]c(=O)c1N=O | 4.8 | -0.8 | -3.2 | 1.9 | i | nt
COc1ccc(CCNc2nc3ccccc3n3nnnc23)cc1OC | 5.1 | 27.9* | 30.8 | 18.6 | i | 24.8*
OCCN1CCN(c2nc(-c3ccccc3)c3cc(Cl)ccc3n2)CC1 | -6.8 | 18.4* | 51.8* | nt | i | 24.4*
NS(=O)(=O)c1ccc(CCNC(=O)C2CCN(S(=O)(=O)c3ccc(Br)s3)CC2)cc1 | 4.5 | 23.9* | 2.6 | -0.8 | i | >50
CCOC(=O)C(=O)Nc1cc(C(=O)OC)cc(C(=O)OC)c1 | -0.5 | 16.1* | 3.0 | -1.1 | i | >50
CN(CCOc1ccccc1)CC(=O)Nc1ccc(Cl)cc1[N+](=O)[O-] | -3.0 | 35.2* | -98.8 | -3.0 | i | >50
CC1(C)CNC(=O)C=C(c2ccccc2)C1 | -5.4 | 22.9* | 2.3 | -0.1 | i | >50
CCOCCCNC(=O)c1cc(-c2ccc(Br)s2)nc2ccccc12 | 1.0 | 19.3* | nt | nt | i | 27.9*
CC(=O)c1c(C)[nH]c(C(=O)N(C)CC(=O)Nc2ccc(Cl)c(C(F)(F)F)c2)c1C | -10.1 | -1.3 | nt | nt | i | nt
CCN1CCN(c2cc(=O)n(Cc3ccc(F)cc3)c(=O)[nH]2)CC1 | -1.8 | 28.8* | -6.1 | -78.7 | i | >50
O=c1cc(CN2CCN(S(=O)(=O)c3ccc4c(c3)OCCO4)CC2)c2ccc(O)cc2o1 | 5.8 | 45.6* | 102.5* | 102.5* | i | 6.88*
CCC(=O)Nc1ccc(C(=O)NNC(=O)c2ccc(C)cc2)cc1 | -1.3 | -1.0 | nt | nt | i | nt
O=C(CCc1nc2ccccc2[nH]c1=O)OCC(=O)c1cccc2ccccc12 | nt | nt | -4.8 | -0.1 | nt | nt
CN(CC(=O)Nc1ccc(N2CCOCC2)cc1)C(=O)CCc1ccccc1Cl | 2.2 | 3.5 | nt | nt | i | nt
O=C(NCc1ccccc1C(F)(F)F)C1CC(c2ccc(C(F)(F)F)cc2)=NO1 (stereo not given) | 0.4 | 17.1* | -4.3 | -0.7 | i | >50
COCCCn1c(SCC(=O)N2CCOCC2)nnc1-c1ccco1 | nt | 0.3 | nt | nt | i | nt
CCc1nccn1CCC(=O)N1CCCC(N2CCN(c3ccccc3C)CC2)C1 (stereo not given) | -8.4 | 0.9 | nt | nt | i | nt
COc1ccc([N+](=O)[O-])cc1NC(=O)CSc1ncccn1 | -1.4 | 19.7* | -1.3 | 1.5 | i | >50
O=C(Cc1cc(=O)oc2cc(O)ccc12)NCC1CCC(C(=O)O)CC1 (stereo not given) | 2.4 | 31.9* | 62.5* | 107.8* | i | 9.83*
S=c1[nH]c2ccc3ccccc3c2[nH]1 | -2.7 | 17.1* | 6.7 | -14.7 | i | >50
CCN(CC)c1ccc2nc3c4ccccc4c(=O)cc-3oc2c1 | 11.1 | -1.1 | nt | nt | i | nt
CCOC(=O)N1CCN(c2cc(=O)n(Cc3ccc(F)cc3)c(=O)[nH]2)CC1 | -7.9 | 25.8* | -0.6 | -2.0 | i | >50
CCOC(=O)C1=C(C)N(CC(C)C)C(=O)/C1=C\c1ccc(OCC(=O)Nc2ccccc2)cc1 | 4.5 | 9.4 | -9.6 | -5.8 | i | nt
Cc1cc(NC(=O)c2c(F)c(F)c(F)c(F)c2F)no1 | -26.2 | 22.5* | -2.3 | -2.3 | i | >50
CCC(=O)Nc1c(-c2ccc3ccccc3c2)nc2ccccn12 | 1.6 | -1.6 | nt | nt | i | nt
SMILES | Platelet DG rel | RanGTP-Imp inh | Runt-SMMHC FRET | Runt-CBFb FRET | Rce1 inhib | YIC FRET counter
CSC[C@H](NC(=O)COc1cc2c(c3oc(=O)c(C)c(C)c13)CCC(C)(C)O2)C(=O)O | 0.8 | 6.6 | nt | nt | i | nt
Cc1cc(C)c2nc(N3CCOCC3)c(C#N)cc2c1 | -4.1 | 24.0* | nt | nt | i | 18.7*
O=C(O)CCc1ccc(-c2ccc(F)cc2)n1CC1CCCO1 (stereo not given) | 0.8 | 1.2 | 21.0 | 11.6 | i | nt
COc1cccc(NC(=O)c2cc3c(=O)n4ccccc4nc3n(CC(C)C)c2=N)c1 | -14.1 | 5.1 | 12.5 | 1.5 | i | nt
Cc1ccc2cc(C#N)c(N3CCCC3)nc2c1C | 2.7 | 26.1* | 53.3* | 17.9 | nt | 5.28*
Cc1cccc(NC(=O)c2cc3c(s2)-c2c(C)cccc2OC3)n1 | 21.2 | 29.7* | 61.4 | -18.2 | i | 7.29*
CCOC(=O)c1ccc2[nH]cc(C(C)=O)c(=O)c2c1 | 1.7 | 20.8* | 3.1 | 2.7 | i | 14*
COc1ccc(NC(=O)CN(C)C(=O)c2ccc3c(c2)OCCO3)cc1 | 1.3 | -1.3 | nt | nt | i | nt
CCc1nnc(NC(=O)CSCc2cc(=O)n3nc(C)sc3n2)s1 | 12.3 | -3.3 | nt | nt | i | nt
CCCCCn1c(=O)[nH]c2cc(C(=O)NCCN3CCCCC3C)ccc2c1=O (stereo not given) | 0.3 | 1.7 | nt | nt | i | nt
Cc1ccc(/C=C2/C(=O)c3ccc(C(=O)O)cc3C2=O)o1 | 12.4 | 19.4* | 19.4 | 32.0 | i | >50
CC1(C)CC(=O)C/C(=N\NC(=O)C2CC23CCC3)C1 (stereo not given) | 4.3 | 18.2* | 0.6 | 2.0 | nt | >50
C[C@H]1CN([C@@H](C)CO)C(=O)c2cccc(NC(=O)c3ccc(-c4nccs4)cc3)c2O[C@H]1CN(C)C(=O)Nc1ccccc1 | nt | nt | nt | nt | nt | >50
c1c2c(cc3sc(N4CCOCC4)nc13)OCCO2 | 56.7* | 22.8* | -0.5 | 0.1 | i | >50
COCCNC(=O)c1cnn2c(C(F)F)cc(-c3ccc(C)cc3)nc12 | 4.0 | 18.0* | 92.2 | 45.6 | i | 42.4*
COc1ccc(S(=O)(=O)N(C)CC(=O)Nc2ccc3c(c2)OCO3)cc1 | -5.7 | ? | -9.2 | 3.7 | i | nt
O=C1COc2ccc(C(=O)c3ccccc3C(=O)O)cc2N1 | -7.6 | -4.0 | 0.1 | -0.1 | i | nt
COCCNc1cc(C)nc2cc(-c3ccc(C)cc3)nn12 | -6.5 | 19.2* | 24.7 | 2.7 | i | 3.77*
Cc1nnc(N(C)C(=O)c2ccccn2)s1 | -5.5 | 1.9 | -4.0 | -0.7 | i | nt
Cc1cccc2cc3c(NC(=O)CC(C)C)nn(C)c3nc12 | -3.6 | 9.8 | 48.5 | 27.3 | i | nt
CN(C)CCN(C(=O)c1ccc2ccccc2c1)c1nc2c(F)cc(F)cc2s1 | 2.9 | 6.7 | nt | nt | i | nt
COc1ccccc1C(=O)N1CCN(c2nc3cc(C)c(C)cc3cc2C#N)CC1 | 3.1 | 0.7 | 40.1 | 14.6 | i | nt
CCc1c(C)c2cc(Cl)c(O)c(CN(CC)CC)c2oc1=O | 2.4 | 25.9* | 65.3* | 95.3* | ? | 26.5*

Compound activity as filed in PubChem.
